Results published in ChEMBL document CHEMBL4138226, “Marine Natural Product Honaucin A Attenuates Inflammation by Activating the Nrf2-ARE Pathway” (J Nat Prod, 2018).
Where a name gives a salt, the structure may show the parent alone. Calls of active or inactive are those of the source. No cut-off for these calls is given here.

Columns and labels:
[1] = biological target: T1, Keap1/Nrf2 (Homo sapiens) (UniProt Q16236+Q14145); assay: Activation of Keap1/Nrf2 in human MCF7 cells assessed as Nrf2 stabilization at 15 uM incubated overnight by luciferase reporter gene based luminescence assay; type: cell-based
In short: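 MCF7 cells stably carrying an Nrf2-responsive firefly luciferase construct, grown with G418, seeded 5 × 10^4 cells/well and left overnight at 37 °C. Compound added in DMSO (tested range 1.98–15.0 μM), incubated overnight. Cells washed, lysed 15 min at room temperature, luminescence read after substrate injection. Activation = % RLU over untreated cells, DMSO value subtracted. Triplicate technical wells; positive controls tBHQ and DMF.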

MCF7 = assay: Cytotoxicity against human MCF7 cells assessed as decrease in cell viability at 15 uM by MTT assay; type: cell-based; conditions: mcf7, 15 µM
In short: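 Nrf2-reporter MCF7 cells seeded and dosed as in the reporter assay (1.98–15.0 μM in DMSO, overnight at 37 °C). Cells washed, then 1 mg/mL MTT in serum-free DMEM for 25 min at 37 °C. Formazan dissolved in DMSO, absorbance read at 570 and 630 nm, background subtracted. Viability given as % of untreated control, mean ± standard error.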

[2] = biological target: T1, Keap1/Nrf2 (Homo sapiens); assay: Activation of Keap1/Nrf2 in human MCF7 cells assessed as Nrf2 stabilization incubated overnight by luciferase reporter gene based luminescence assay; type: cell-based
In short: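 NRF2 luciferase reporter MCF7 stable cells in DMEM/10% FBS with G418, seeded 5 × 10^4 cells/well, overnight adherence; DMSO-dissolved compound 1.98–15.0 μM, overnight 37 °C/5% CO2. Lysed in passive lysis buffer, firefly luciferase substrate injected, luminescence read. Activation (%) = (treated − untreated)/untreated × 100, DMSO value subtracted; tBHQ and DMF positive controls; three technical replicates per biological replicate.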

Mus musculus [3] = assay: Antiinflammatory activity in hypersensitivity CD1 mouse ear edema model assessed as PMA-induced ear edema at 3 umol/ear applied topically pretreated for 10 mins followed by PMA application measured after 6 hrs (reference value: 32.5 +/- 7.5%); type: functional
Mus musculus [4] = assay: Antiinflammatory activity in hypersensitivity CD1 mouse ear edema model assessed as PMA-induced ear edema at 1 umol/ear applied topically pretreated for 10 mins followed by PMA application measured after 6 hrs (reference value: 32.5 +/- 7.5%); type: functional
Mus musculus [5] = assay: Antiinflammatory activity in hypersensitivity CD1 mouse ear edema model assessed as PMA-induced ear edema at 0.3 umol/ear applied topically pretreated for 10 mins followed by PMA application measured after 6 hrs (reference value: 32.5 +/- 7.5%); type: functional
Mus musculus [6] = assay: Antiinflammatory activity in hypersensitivity CD1 mouse ear edema model assessed as PMA-induced ear edema at 0.1 umol/ear applied topically pretreated for 10 mins followed by PMA application measured after 6 hrs (reference value: 32.5 +/- 7.5%); type: functional
[7] = biological target: T2, Kelch-like ECH-associated protein 1/Nuclear factor erythroid 2-related factor 2 (Mus musculus) (UniProt Q60795+Q9Z2X8); assay: Activation of Keap1/Nrf2 in mouse LPS-induced RAW264.7 cells assessed as increase in Srxn1 expression level at 4 to 12 uM pretreated for 1 hr followed by LPS addition measured after 30 to 180 mins; type: cell-based
In short: (§1)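 RAW 264.7 macrophages (DMEM, 10% FBS) grown near confluent; compound (4 or 12 μM) or EtOH vehicle 1 h at 37 °C, then LPS (E. coli O26:B6, 0.5 μg/mL) for 30 or 180 min; triplicate wells. TRIzol total RNA, rRNA depletion, Illumina HiSeq2000 100 bp single-end reads; DESeq2 differential expression versus matched LPS-only control.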

[8] = biological target: T2, Kelch-like ECH-associated protein 1/Nuclear factor erythroid 2-related factor 2 (Mus musculus); assay: Activation of Keap1/Nrf2 in mouse LPS-induced RAW264.7 cells assessed as increase in Hmox1 expression level at 12 uM pretreated for 1 hr followed by LPS addition measured after 30 to 180 mins; type: cell-based; in short: as §1
[9] = biological target: T2, Kelch-like ECH-associated protein 1/Nuclear factor erythroid 2-related factor 2 (Mus musculus); assay: Activation of Keap1/Nrf2 in mouse LPS-induced RAW264.7 cells assessed as downregulation of Socs3 expression level at 4 to 12 uM pretreated for 1 hr followed by LPS addition measured after 30 mins; type: cell-based; in short: as §1
[10] = biological target: T2, Kelch-like ECH-associated protein 1/Nuclear factor erythroid 2-related factor 2 (Mus musculus); assay: Activation of Keap1/Nrf2 in mouse LPS-induced RAW264.7 cells assessed as downregulation of Rasgef1 expression level at 4 to 12 uM pretreated for 1 hr followed by LPS addition measured after 30 mins; type: cell-based; in short: as §1
[11] = biological target: T2, Kelch-like ECH-associated protein 1/Nuclear factor erythroid 2-related factor 2 (Mus musculus); assay: Activation of Keap1/Nrf2 in mouse LPS-induced RAW264.7 cells assessed as increase in […] expression level at 4 to 12 uM pretreated for 1 hr followed by LPS addition measured after 30 to 180 mins; type: cell-based; in short: as §1
[12] = biological target: T2, Kelch-like ECH-associated protein 1/Nuclear factor erythroid 2-related factor 2 (Mus musculus); assay: Activation of Keap1/Nrf2 in mouse LPS-induced RAW264.7 cells assessed as increase in Prdx1 expression level at 4 to 12 uM pretreated for 1 hr followed by LPS addition measured after 30 to 180 mins; type: cell-based; in short: as §1
[13] = biological target: T2, Kelch-like ECH-associated protein 1/Nuclear factor erythroid 2-related factor 2 (Mus musculus); assay: Activation of Keap1/Nrf2 in mouse LPS-induced RAW264.7 cells assessed as increase in Sqstm1 expression level at 4 to 12 uM pretreated for 1 hr followed by LPS addition measured after 30 to 180 mins; type: cell-based; in short: as §1
[14] = biological target: T2, Kelch-like ECH-associated protein 1/Nuclear factor erythroid 2-related factor 2 (Mus musculus); assay: Activation of Keap1/Nrf2 in mouse LPS-induced RAW264.7 cells assessed as increase in Gclm expression level at 4 to 12 uM pretreated for 1 hr followed by LPS addition measured after 30 to 180 mins; type: cell-based; in short: as §1
[15] = biological target: T2, Kelch-like ECH-associated protein 1/Nuclear factor erythroid 2-related factor 2 (Mus musculus); assay: Activation of Keap1/Nrf2 in mouse LPS-induced RAW264.7 cells assessed as increase in Slc7a11 expression level at 4 to 12 uM pretreated for 1 hr followed by LPS addition measured after 30 to 180 mins; type: cell-based; in short: as §1
[16] = biological target: T2, Kelch-like ECH-associated protein 1/Nuclear factor erythroid 2-related factor 2 (Mus musculus); assay: Activation of Keap1/Nrf2 in mouse LPS-induced RAW264.7 cells assessed as increase in Akr1b8 expression level at 4 to 12 uM pretreated for 1 hr followed by LPS addition measured after 30 to 180 mins; type: cell-based; in short: as §1
[17] = biological target: T2, Kelch-like ECH-associated protein 1/Nuclear factor erythroid 2-related factor 2 (Mus musculus); assay: Activation of Keap1/Nrf2 in mouse LPS-induced RAW264.7 cells assessed as change in Procr expression level at 4 to 12 uM pretreated for 1 hr followed by LPS addition measured after 30 to 180 mins; type: cell-based; in short: as §1
[18] = biological target: T2, Kelch-like ECH-associated protein 1/Nuclear factor erythroid 2-related factor 2 (Mus musculus); assay: Activation of Keap1/Nrf2 in mouse LPS-induced RAW264.7 cells assessed as change in Fosl1 expression level at 4 to 12 uM pretreated for 1 hr followed by LPS addition measured after 30 to 180 mins; type: cell-based; in short: as §1
[19] = biological target: T2, Kelch-like ECH-associated protein 1/Nuclear factor erythroid 2-related factor 2 (Mus musculus); assay: Activation of Keap1/Nrf2 in mouse LPS-induced RAW264.7 cells assessed as change in Cd300lb expression level at 4 to 12 uM pretreated for 1 hr followed by LPS addition measured after 30 to 180 mins; type: cell-based; in short: as §1
[20] = biological target: T2, Kelch-like ECH-associated protein 1/Nuclear factor erythroid 2-related factor 2 (Mus musculus); assay: Activation of Keap1/Nrf2 in mouse LPS-induced RAW264.7 cells assessed as change in […] expression level at 4 to 12 uM pretreated for 1 hr followed by LPS addition measured after 30 to 180 mins; type: cell-based; in short: as §1
[21] = biological target: T2, Kelch-like ECH-associated protein 1/Nuclear factor erythroid 2-related factor 2 (Mus musculus); assay: Activation of Keap1/Nrf2 in mouse LPS-induced RAW264.7 cells assessed as change in Ccl22 expression level at 4 to 12 uM pretreated for 1 hr followed by LPS addition measured after 30 to 180 mins; type: cell-based; in short: as §1
[22] = biological target: T2, Kelch-like ECH-associated protein 1/Nuclear factor erythroid 2-related factor 2 (Mus musculus); assay: Activation of Keap1/Nrf2 in mouse LPS-induced RAW264.7 cells assessed as change in IL-1alpha expression level at 4 to 12 uM pretreated for 1 hr followed by LPS addition measured after 30 to 180 mins; type: cell-based; in short: as §1
[23] = biological target: T2, Kelch-like ECH-associated protein 1/Nuclear factor erythroid 2-related factor 2 (Mus musculus); assay: Activation of Keap1/Nrf2 in mouse LPS-induced RAW264.7 cells assessed as change in IFNb1 expression level at 4 to 12 uM pretreated for 1 hr followed by LPS addition measured after 30 to 180 mins; type: cell-based; in short: as §1
[24] = biological target: T2, Kelch-like ECH-associated protein 1/Nuclear factor erythroid 2-related factor 2 (Mus musculus); assay: Activation of Keap1/Nrf2 in mouse LPS-induced RAW264.7 cells assessed as change in Irf1 expression level at 4 to 12 uM pretreated for 1 hr followed by LPS addition measured after 30 to 180 mins; type: cell-based; in short: as §1
[25] = biological target: T2, Kelch-like ECH-associated protein 1/Nuclear factor erythroid 2-related factor 2 (Mus musculus); assay: Activation of Keap1/Nrf2 in mouse LPS-induced RAW264.7 cells assessed as change in Fos expression level at 4 to 12 uM pretreated for 1 hr followed by LPS addition measured after 30 to 180 mins; type: cell-based; in short: as §1
[26] = biological target: T2, Kelch-like ECH-associated protein 1/Nuclear factor erythroid 2-related factor 2 (Mus musculus); assay: Activation of Keap1/Nrf2 in mouse LPS-induced RAW264.7 cells assessed as change in Nfkbia expression level at 4 to 12 uM pretreated for 1 hr followed by LPS addition measured after 30 to 180 mins; type: cell-based; in short: as §1
[27] = biological target: T2, Kelch-like ECH-associated protein 1/Nuclear factor erythroid 2-related factor 2 (Mus musculus); assay: Activation of Keap1/Nrf2 in mouse LPS-induced RAW264.7 cells assessed as change in Cd83 expression level at 4 to 12 uM pretreated for 1 hr followed by LPS addition measured after 30 to 180 mins; type: cell-based; in short: as §1
[28] = biological target: T2, Kelch-like ECH-associated protein 1/Nuclear factor erythroid 2-related factor 2 (Mus musculus); assay: Activation of Keap1/Nrf2 in mouse LPS-induced RAW264.7 cells assessed as change in TNF expression level at 4 to 12 uM pretreated for 1 hr followed by LPS addition measured after 30 to 180 mins; type: cell-based; in short: as §1
[29] = biological target: T2, Kelch-like ECH-associated protein 1/Nuclear factor erythroid 2-related factor 2 (Mus musculus); assay: Activation of Keap1/Nrf2 in mouse LPS-induced RAW264.7 cells assessed as change in IL-1beta expression level at 4 to 12 uM pretreated for 1 hr followed by LPS addition measured after 30 to 180 mins; type: cell-based; in short: as §1
[30] = biological target: T2, Kelch-like ECH-associated protein 1/Nuclear factor erythroid 2-related factor 2 (Mus musculus); assay: Activation of Keap1/Nrf2 in mouse LPS-induced RAW264.7 cells assessed as change in Nfkbiz expression level at 4 to 12 uM pretreated for 1 hr followed by LPS addition measured after 30 to 180 mins; type: cell-based; in short: as §1
[31] = biological target: T2, Kelch-like ECH-associated protein 1/Nuclear factor erythroid 2-related factor 2 (Mus musculus); assay: Activation of Keap1/Nrf2 in mouse LPS-induced RAW264.7 cells assessed as change in Ccrl2 expression level at 4 to 12 uM pretreated for 1 hr followed by LPS addition measured after 30 to 180 mins; type: cell-based; in short: as §1
[32] = biological target: T2, Kelch-like ECH-associated protein 1/Nuclear factor erythroid 2-related factor 2 (Mus musculus); assay: Activation of Keap1/Nrf2 in mouse LPS-induced RAW264.7 cells assessed as change in Tnfaip3 expression level at 4 to 12 uM pretreated for 1 hr followed by LPS addition measured after 30 to 180 mins; type: cell-based; in short: as §1

T1 sequence (Q14145 whole entry, looked up): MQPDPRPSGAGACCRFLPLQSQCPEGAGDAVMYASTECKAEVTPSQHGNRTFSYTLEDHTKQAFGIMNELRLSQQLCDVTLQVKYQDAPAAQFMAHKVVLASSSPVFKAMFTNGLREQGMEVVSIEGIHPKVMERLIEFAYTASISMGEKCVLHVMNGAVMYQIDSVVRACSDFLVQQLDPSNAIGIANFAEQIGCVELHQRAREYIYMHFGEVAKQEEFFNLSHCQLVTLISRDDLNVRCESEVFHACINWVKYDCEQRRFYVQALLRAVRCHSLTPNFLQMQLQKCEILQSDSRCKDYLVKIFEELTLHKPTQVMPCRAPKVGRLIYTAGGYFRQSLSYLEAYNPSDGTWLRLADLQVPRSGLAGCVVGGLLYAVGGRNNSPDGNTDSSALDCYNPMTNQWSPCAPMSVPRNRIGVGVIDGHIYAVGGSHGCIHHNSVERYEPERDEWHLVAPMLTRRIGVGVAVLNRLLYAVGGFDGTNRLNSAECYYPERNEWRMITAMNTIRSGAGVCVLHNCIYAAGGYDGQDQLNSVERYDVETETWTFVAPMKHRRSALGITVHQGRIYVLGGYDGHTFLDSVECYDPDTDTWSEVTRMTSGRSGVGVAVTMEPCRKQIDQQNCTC
T1 sequence (Q16236 whole entry, looked up): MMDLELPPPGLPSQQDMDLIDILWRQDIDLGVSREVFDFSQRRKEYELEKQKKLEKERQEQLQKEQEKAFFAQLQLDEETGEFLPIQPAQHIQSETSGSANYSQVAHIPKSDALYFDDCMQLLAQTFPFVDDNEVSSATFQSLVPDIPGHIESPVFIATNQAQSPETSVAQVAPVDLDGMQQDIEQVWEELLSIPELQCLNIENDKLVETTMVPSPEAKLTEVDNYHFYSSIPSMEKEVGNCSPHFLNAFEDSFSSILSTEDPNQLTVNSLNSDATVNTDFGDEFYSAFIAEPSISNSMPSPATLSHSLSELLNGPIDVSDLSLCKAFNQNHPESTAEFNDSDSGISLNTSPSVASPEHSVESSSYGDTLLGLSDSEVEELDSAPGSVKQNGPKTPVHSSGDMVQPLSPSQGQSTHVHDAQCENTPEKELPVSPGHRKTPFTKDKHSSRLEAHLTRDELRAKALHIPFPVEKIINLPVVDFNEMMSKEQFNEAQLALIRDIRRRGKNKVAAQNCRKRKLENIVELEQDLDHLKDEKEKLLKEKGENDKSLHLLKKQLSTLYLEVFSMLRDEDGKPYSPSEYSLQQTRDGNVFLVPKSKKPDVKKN
T2 sequence (Q60795 whole entry, looked up): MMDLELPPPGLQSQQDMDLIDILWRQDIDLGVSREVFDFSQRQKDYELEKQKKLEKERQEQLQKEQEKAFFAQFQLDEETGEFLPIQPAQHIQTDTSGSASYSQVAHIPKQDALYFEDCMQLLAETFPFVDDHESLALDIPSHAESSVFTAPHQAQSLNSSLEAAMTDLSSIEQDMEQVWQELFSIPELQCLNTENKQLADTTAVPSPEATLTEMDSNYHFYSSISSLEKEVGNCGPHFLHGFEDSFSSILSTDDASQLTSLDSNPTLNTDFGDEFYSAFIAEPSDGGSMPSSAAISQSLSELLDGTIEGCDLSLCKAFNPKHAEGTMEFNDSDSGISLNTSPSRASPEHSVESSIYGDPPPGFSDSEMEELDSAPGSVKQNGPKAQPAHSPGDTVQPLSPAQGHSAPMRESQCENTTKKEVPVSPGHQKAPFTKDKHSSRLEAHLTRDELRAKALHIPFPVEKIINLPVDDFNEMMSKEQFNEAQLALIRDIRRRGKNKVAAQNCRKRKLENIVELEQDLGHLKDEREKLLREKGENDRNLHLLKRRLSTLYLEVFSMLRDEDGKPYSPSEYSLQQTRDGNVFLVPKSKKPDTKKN
T2 sequence (Q9Z2X8 whole entry, looked up): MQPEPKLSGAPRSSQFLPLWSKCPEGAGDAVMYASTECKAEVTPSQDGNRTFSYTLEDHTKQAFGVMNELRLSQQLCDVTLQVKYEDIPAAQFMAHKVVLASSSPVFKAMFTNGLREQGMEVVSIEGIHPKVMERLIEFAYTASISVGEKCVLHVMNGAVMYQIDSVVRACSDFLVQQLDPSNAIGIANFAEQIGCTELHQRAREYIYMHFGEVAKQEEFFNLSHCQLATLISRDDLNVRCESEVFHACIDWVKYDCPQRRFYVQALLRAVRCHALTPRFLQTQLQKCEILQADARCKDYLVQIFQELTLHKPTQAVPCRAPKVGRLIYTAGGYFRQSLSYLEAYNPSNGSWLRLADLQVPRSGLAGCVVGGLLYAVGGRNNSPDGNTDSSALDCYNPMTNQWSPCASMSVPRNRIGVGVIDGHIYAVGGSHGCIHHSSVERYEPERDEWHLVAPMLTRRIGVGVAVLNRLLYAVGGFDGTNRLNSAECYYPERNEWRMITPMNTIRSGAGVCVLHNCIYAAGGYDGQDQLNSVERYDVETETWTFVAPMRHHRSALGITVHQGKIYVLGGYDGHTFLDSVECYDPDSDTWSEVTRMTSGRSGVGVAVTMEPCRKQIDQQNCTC

In the case of CC(C)(C)c1cc(O)ccc1O [E319], the Activity [1] is reported as “Active” and the Activity (MCF7) is reported as “Toxic”.
For O=C(/C=C/CCl)O[C@@H]1COC(=O)C1, the Activity [2] was “Dose-dependent effect”, the Activity (Mus musculus [3]) was 51.4% and the Activity (Mus musculus [4]) was 27.6%. For the same compound, the Activity (Mus musculus [5]) was 10%, the Activity (Mus musculus [6]) was 17.1% and the Activity [7] was “Active”. The Activity [8] was “Active”, the Activity [9] was “Active” and the Activity [10] was “Active”. For the same compound, the Activity [11] was “Active”, the Activity [12] was “Active” and the Activity [13] was “Active”. The Activity [14] was “Active”, the Activity [15] was “Active” and the Activity [16] was “Active”. The Activity [17] was “Active”, the Activity [18] was “Active” and the Activity [19] was “Active”. The Activity [20] was “Active”, the Activity [21] was “Active” and the Activity [22] was “Active”. The Activity [23] was “Active”, the Activity [24] was “Active” and the Activity [25] was “Active”. For the same compound, the Activity [26] was “Active”, the Activity [27] was “Active” and the Activity [28] was “Active”. For the same compound, the Activity [29] was “Active”, the Activity [30] was “Active” and the Activity [31] was “Active”. For the same compound, the Activity [32] was “Active” and the Activity (MCF7) was “Toxic”.
In the case of COC(=O)/C=C/C(=O)OC [DIMETHYL FUMARATE], the Activity [1] is reported as “Active” and the Activity (MCF7) is reported as “Toxic”.
